Source: the EternaBench riboswitch data

System: MS2 coat protein
Experiment: apparent Kd, MS2 coat protein; higher = weaker binding; RNA-MaP array
Summary of the method: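 Designed RNAs were transcribed in place on an Illumina sequencing chip from sequenced DNA templates. At room temperature and with or without input ligand, they were incubated with fluorescently labeled MS2 coat protein from 1.5 nM to 3 μM, for 0.8–1.5 h at the lowest and 10–20 min at the highest concentrations. Apparent Kd is the median of the binding-curve fits made per cluster, with designs measured on fewer than 10 clusters excluded.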

[1] = designed as: OFF switch for flavin mononucleotide, no ligand
[2] = ligand present: flavin mononucleotide, designed as: OFF switch for flavin mononucleotide
[3] = designed as: ON switch for tryptophan, no ligand
[4] = ligand present: tryptophan, designed as: ON switch for tryptophan
[5] = designed as: ON switch for flavin mononucleotide, no ligand
[6] = ligand present: flavin mononucleotide, designed as: ON switch for flavin mononucleotide
[7] = designed as: OFF switch for tryptophan, no ligand
[8] = ligand present: tryptophan, designed as: OFF switch for tryptophan
[9] = designed as: OFF switch for theophylline, no ligand
[10] = ligand present: theophylline, designed as: OFF switch for theophylline

Sequence	apparent Kd [1]	apparent Kd [2]	apparent Kd [5]	apparent Kd [6]	further results
ACCGGAAAAGGAUAUCGAAUUAGCAACAUGAGGAUCACCCAUGUCUGUCGCUCGUGUAUUCGAGAAGGUUUCGCCC	4.96 nM	5.34 nM			
CCGAACAUGAGGAUCACCCAUGUAUCCGAGCGAGGACCGGUACGGCCGCCACUCGAACUGCACCGGAAAAGGGAAACACCGAUCC					apparent Kd [3]: 56.2 nM; apparent Kd [4]: 61.8 nM
CCGAAUCAAACUGAUAGUCUACAUGAGGAUCACCCAUGUGAAAAGGAUAUCUUUUGAACUGACGAAGAGAAGGUUUUAGAGGGU	7.77 nM	8 nM			
GUGCGCGUAAAAGGAUAUUCGGAUGAUAGAACUCGAAACUACAUGAGGAUCACCCAUGUCAAGAAGAAGAAGGUUUGGCGAAAU	57.1 nM	31.7 nM			
CUCUCGGCAGGAUAUCGGCAGAUAAACAUGAGGAUCACCCAUGUGUUCUUAAAAUUCCGUCGAGAAGGGCCGCGAU	4.68 nM	5.16 nM			
ACGAAUCCCGUUCCGUGAGGACAUGAGGAUCACCCAUGUUGCAGAAGGGCCGAGCGGAUGGCGAGGCAGGAUAUGCCACAGAUC	27.6 nM	105 nM			
UUAGUACUAGGAUAUACGAUGGAAAGGAGAGCCUUACAAAUACAUGAGGAUCACCCAUGUAGAAGGAGUUGCCA	6.27 nM	5.93 nM			
GACCAACAUGAGGAUCACCCAUGUCGAGUUGGAAGUUUUACGAGAAGGAUCCUCCUGCCGAGCGGAUAGGAUAUCGAAACGGAC	11.5 nM	8.93 nM			
UCGGACCGAGGAUAUACAGUUCGUGAAGGUAAGAUACACAGACAUGAGGAUCACCCAUGUAGAAGGCGGAGUCC	12.1 nM	15.6 nM			
AGAUAAUCUUGGGAUUUCGUACAUGAGGAUCACCCAUGUCCAGAGGAUAUGCAUAGACAGGCAUCGCAGAAGGCUGGUGAACAG			35.4 nM	27.6 nM	
GGAAGCCGCUAGAAGGAAUAGCACGGGUGCUAAUUAGGAUAUAGUGUCCCAGCACAUGAGGAUCACCCAUGUAUAACACGAUCC			20.1 nM	16.9 nM	
CGGUUACAUGAGGAUCACCCAUGUUCCAUGGUUGAAGGAUAUGGCGACGGCGCGUGGGUACCAGAAGGUCAGGCAC			26 nM	19.6 nM	
UACUGUCUAACGGCCGCCACUCAGUCUCGGUUGAUUAUCUUAAGUGACAUGAGGAUCACCCAUGUGAGGACCGGGUUGUGCAUAA					apparent Kd [7]: 76 nM; apparent Kd [8]: 136 nM
UGCGUGGGAAAGAAGGCGUCCGAAUUGUGGCCACGAGGAUAUUUCCGGCGCACAUGAGGAUCACCCAUGUUCAGCUGGUAGCGU			32.5 nM	22.1 nM	
ACUAGUAGGCAAGGAUAUGGCCUCAUAAGAUAGCCAGAAGGUGCUACGGACAUGAGGAUCACCCAUGUGCAGCUCGUACGGUGG			367 nM	155 nM	
AAACGAGAGACAGAUACCAGCGCAGGAACGGAGUAUGGUGACAUGAGGAUCACCCAUGUGCGCCCUUGGCAGCUGAGCCGUAUUG					apparent Kd [9]: 27.9 nM; apparent Kd [10]: 171 nM
GUAGAGCUCAUAGGAUAUACUCGACCGGAGGCAGUAGAAGGAUGCGUCAAAUACAUGAGGAUCACCCAUGUGAUGGUAAUCGUC	13.6 nM	14.4 nM			
UAUUAACAAGGAUAUACAUGAGGAUCACCCAUGUGAAACUAUUUUAUAAUAACAACAAGUAGAAGGAGUUAAAA	13.2 nM	10.8 nM			
CCUUUACAUGAGGAUCACCCAUGUGAAAUGGAUUGCGUAAAUAGAAGGCAUCAGAUCGUACAUGAUGAGGAUAUAUUAUCGAGU			15.3 nM	7.44 nM	
UACCGAGGGACAGGAUAUUGAGCAUGCCUCGCCCAAGAAGGGUCUUCUGGAGUGACUUAUAACAUGAGGAUCACCCAUGUGAUC	410 nM	262 nM			
AAUGAAUCCAAGAAGGAACACCAGGCGCACGUAAUCCAACAUGAGGAUCACCCAUGUAUAUUCUGUAAGGAUAUUGGAUUAAAG	7.45 nM	7.24 nM			
GCGAUAGCUGUCAAGGAUAUGAGGCUGACCACAUGAGGAUCACCCAUGUUUACAACAAAAUAGAUUCAGAAGGUGACAACAAGUAG			80.3 nM	18.1 nM	
GAAUUAUGACGUGAUACCAGUGGUCAAUACUGGGAACUUAACAUGAGGAUCACCCAUGUCCACCCUUGGCAGCACGCUGACAAUC					apparent Kd [9]: 94 nM; apparent Kd [10]: 236 nM
GCAAGGUUUGUAGGAUAUCGCGUGUGAUUGAACAUGAGGAUCACCCAUGUGGAGGUUCCAUUAUCCGAGAAGGACAAGACUCGA	155 nM	84.2 nM			
UAGGAUCAAGUAGGAUAUGUAGAACGGCUUUGUACAGAAGGACUAGUACAUGAGGAUCACCCAUGUUAGGGUACCUCUAAGGCA		198 nM			
ACACCACAGCAGAAGGGUACAUUCUCCACGCGUACAGGAUAUGCGGACUCGGCGUCUCUGACAUGAGGAUCACCCAUGUUUUCU			85.9 nM	29.1 nM	
AUGCAACAUGAGGAUCACCCAUGUGGUGAUACCAGUCGACAAGUAGACCCUUGGCAGCACAGCCGAUAUCGAGAGAGAUUUUUGG					apparent Kd (designed as: ON switch for theophylline, no ligand): 487 nM; apparent Kd (ligand present: theophylline, designed as: ON switch for theophylline): 650 nM

Sequence	apparent Kd [1]	apparent Kd [2]	apparent Kd [5]	apparent Kd [6]	further results
UAACUGGACCAGAAGGGAGCGCGUCGCGCAUCAACAUACAUGAGGAUCACCCAUGUUCGAGAGUCUCAGGAUAUGGCCGGUAUA			9.92 nM	7.91 nM	
CGUCACCUAAAAGGAUAUCUACAAUACAGGAUUGCGUCUCACAUGAGGAUCACCCAUGUGUGUCCAGAGAAGGUUUCGGCACGU	8.55 nM	8.34 nM			
AAAAUACAUGAGGAUCACCCAUGUGCUUUCUAUUCAGGAUAUGGUGGUACAGUGGACAUACCAGAAGGGAAUGAAA			11.1 nM	8.34 nM	
GACGGCUCUAAGGAGGAUAUGGGAAUCAGCACAUGAGGAUCACCCAUGUAAAUGCCUCGGCUGAACCAGAAGGCCUUGGUCAGGAC			380 nM	269 nM	
GUUUUCAAGUCGGCCGCCACUGAUACAAUCCUCACCGGUUCACAUGAGGAUCACCCAUGUUCGCUCAGGACCGGGACCUUCUGUG					apparent Kd [7]: 127 nM; apparent Kd [8]: 108 nM
AAAUAUCAGUAGAAGGGCAUUUAAUCGAGACAUGCAGGAUAUACCAAUAACAGAUAAUUCUACAUGAGGAUCACCCAUGUACAG			12.7 nM	9.19 nM	
UUCUACAUGAGGAUCACCCAUGUCCCUGGGACCCUUGCAUCCAGAAGGCACGACUAGAUGGUGUGUGAGGAUAUGGAGGCGCUU	162 nM	144 nM			
AACGCGCAAGAGAAGGGACGGGAGAUUCCGUGGGCUCUGAUCCUACAUGAGGAUCACCCAUGUAGUCAGGAUAUCUGGAGACGC	106 nM	124 nM			
AACCUACAUGAGGAUCACCCAUGUGAGGAUAUUGCGGUUCUUAGCAUGAGAACCAUACCAAGAAGGCACAGGGC	7.53 nM	23.2 nM			
UAAUCGUAGGCGGCCGCCACUUUUUGGUAGUGUCCAUUGUACACUCACAUGAGGAUCACCCAUGUAAGGACCGGGCCCGCAUCAG					apparent Kd [7]: 17 nM; apparent Kd [8]: 16.7 nM
UCGUAGAUAGUAGGAUAUAAGGCCCUAGAGCAUUUAGAAGGACUUUUGAGACUAACAUGAGGAUCACCCAUGUUUCGCACAUGG			297 nM	171 nM	
UCCACACAUGAGGAUCACCCAUGUUGACAUUAUUGAGGAUAUCGGAGUGAAGGUUCGGUUCGAGAAGGCAACCAGA			19.8 nM	14.8 nM	
AUAUUUUCAGGAUAUCAACUUCACUACAUGAGGAUCACCCAUGUCCUCUAUUGUUUACUGUGAGAAGGGAAAGAGA	1010 nM	507 nM			
AAUCUGAUUGCGGCCGCCACUAAUUUUCCAUGAGUAUUGCAAUUACAUGAGGAUCACCCAUGUCAUAGGACCGGGCAUGACAUCU					apparent Kd [3]: 303 nM; apparent Kd [4]: 240 nM
CCAACAACGGAGAAGGCGUGACUGGUUUCACAGACAGUGUGGCACAUGAGGAUCACCCAUGUGAACGAGGAUAUCCGUGUGCGA			11.6 nM	7.4 nM	
UUUCUGUUACAGAAGGGAAGGAAACAUGAGGAUCACCCAUGUCCACGCCGUUUACAUUCGGCCGUUCAGGAUAUGUCAUAUUGA			23.1 nM	17 nM	
GGACUACAUGAGGAUCACCCAUGUUUUUAAGACACAGGAUAUGAUCACCGCGGACAUGUAUCAGAAGGGUGUACAU			21.8 nM	10.1 nM	
AAUCUCUCUGCAGGAUAUGGUCGCUGAGCUACUCCAGAAGGGCAGUGAGUAAGAUCGUCAGACAUGAGGAUCACCCAUGUAUUU	35.8 nM	30.9 nM			
CACUACUCCCAAGGAUAUUACGCUACAAAUCUUACUAACAUGAGGAUCACCCAUGUUCGGAACGGAAAGAAGGUGGGCUUAUAC			9.38 nM	8.22 nM	
CGUUCCAGGGAGAAGGGCUACAAGAUCUUUCCAGCAGGAUAUCCCAACAUGAGGAUCACCCAUGUAGUCGUGUUAUUGGCUAUA			243 nM	86.4 nM	
AACAAGGAAGGAUAUACAUGAGGAUCACCCAUGUCACUAGGGCCUCCCGCUUCGCUGUGUAGAAGGACCAUGAA	9.74 nM	8.89 nM			
UAUUCUGACACAGAUACCAGUCAAUUCCGUGGCAAGUGCUACAUGAGGAUCACCCAUGUCGACCCUUGGCAGCUGAAGAGAUACA					apparent Kd [9]: 12.1 nM; apparent Kd [10]: 14.1 nM
UGACCGUUAAUAGGAUAUGUUCUCUUCCACAUGAGGAUCACCCAUGUAAACUAUUGUGAAACUGGACAGAAGGAUUAAACAUUG	17.1 nM	14.1 nM			
GUGAAACAUGAGGAUCACCCAUGUCAGGAUAUACUAAUGUCCGCUCGAUUGGACCUGUGUAGAAGGGACUGUGA	12.7 nM	17.6 nM			
GGUCCCAUGCGACAGGAUAUUGGAUGCAGCACAUGAGGAUCACCCAUGUAUACAGUUAUGGAUAACAAGAAGGGUCGCUUUGCAUA			45.3 nM	15.2 nM	
UUCUUACAUGAGGAUCACCCAUGUUCUGAUAGAGCAGGAUAUGAUGGUUAGAAGUAGAAAUCAGAAGGGCUCCAUG			100 nM	19.8 nM	
UACCUUAUUGUUAGGAUAUGCAGAUACAAAGGUGAGCAGAAGGAACAUGAGGAUCACCCAUGUAAAAUAAUAAA	16.6 nM	48 nM			
